Experimental data from ChEMBL document CHEMBL5260824, “9-Deazapurines as Broad-Spectrum Inhibitors of the ABC Transport Proteins P-Glycoprotein, Multidrug Resistance-Associated Protein 1, and Breast Cancer Resistance Protein” (J Med Chem, 2017).

Experiments:
H69AR [1] = assay: Reversal of Daunorubicin resistance in human NCI-H69AR cells assessed as Daunorubicin GI50 at 1 uM measured for 72 hrs by MTT assay; type: functional
Method in brief: (§1)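 Reversal assay: resistant lines (A2780/ADR, H69AR, MDCK II BCRP) and parental lines seeded as for MTT assay with modulator solutions of 1, 10 and 100 µM added (final 0.1, 1, 10 µM) and daunorubicin (P-gp, MRP1) or SN-38 (BCRP) at final 10 nM–10 µM. 72 h, MTT read-out; GI50 by variable-slope fit. Resistance factor = resistant/sensitive GI50; potentiation factor = GI50 without/with modulator.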

[2] = Sensitization of human A2780 ADR cells expressing P-gp assessed as maximal sensitivity at 10 uM relative to control; type: functional
Method in brief: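 Resistant lines were exposed to daunorubicin (A2780/ADR, H69AR) or SN-38 (MDCK II BCRP) over 10 nM–10 µM final, with or without modulator, for 72 h. Viability was read by MTT. Potentiation factor is GI50 without modulator over GI50 with modulator. Maximal sensitization is pf at 10 µM divided by the native resistance factor, in percent.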

MRP1 = MRP1 (Homo sapiens, UniProt P33527); assay: Inhibition of MRP1 in human NCI-H69AR cells at 10 uM incubated for 180 mins in presence of daunorubicin by flow cytometry analysis relative to control; type: cell-based; details: probe daunorubicin
Sequence of MRP1 (P33527 whole entry): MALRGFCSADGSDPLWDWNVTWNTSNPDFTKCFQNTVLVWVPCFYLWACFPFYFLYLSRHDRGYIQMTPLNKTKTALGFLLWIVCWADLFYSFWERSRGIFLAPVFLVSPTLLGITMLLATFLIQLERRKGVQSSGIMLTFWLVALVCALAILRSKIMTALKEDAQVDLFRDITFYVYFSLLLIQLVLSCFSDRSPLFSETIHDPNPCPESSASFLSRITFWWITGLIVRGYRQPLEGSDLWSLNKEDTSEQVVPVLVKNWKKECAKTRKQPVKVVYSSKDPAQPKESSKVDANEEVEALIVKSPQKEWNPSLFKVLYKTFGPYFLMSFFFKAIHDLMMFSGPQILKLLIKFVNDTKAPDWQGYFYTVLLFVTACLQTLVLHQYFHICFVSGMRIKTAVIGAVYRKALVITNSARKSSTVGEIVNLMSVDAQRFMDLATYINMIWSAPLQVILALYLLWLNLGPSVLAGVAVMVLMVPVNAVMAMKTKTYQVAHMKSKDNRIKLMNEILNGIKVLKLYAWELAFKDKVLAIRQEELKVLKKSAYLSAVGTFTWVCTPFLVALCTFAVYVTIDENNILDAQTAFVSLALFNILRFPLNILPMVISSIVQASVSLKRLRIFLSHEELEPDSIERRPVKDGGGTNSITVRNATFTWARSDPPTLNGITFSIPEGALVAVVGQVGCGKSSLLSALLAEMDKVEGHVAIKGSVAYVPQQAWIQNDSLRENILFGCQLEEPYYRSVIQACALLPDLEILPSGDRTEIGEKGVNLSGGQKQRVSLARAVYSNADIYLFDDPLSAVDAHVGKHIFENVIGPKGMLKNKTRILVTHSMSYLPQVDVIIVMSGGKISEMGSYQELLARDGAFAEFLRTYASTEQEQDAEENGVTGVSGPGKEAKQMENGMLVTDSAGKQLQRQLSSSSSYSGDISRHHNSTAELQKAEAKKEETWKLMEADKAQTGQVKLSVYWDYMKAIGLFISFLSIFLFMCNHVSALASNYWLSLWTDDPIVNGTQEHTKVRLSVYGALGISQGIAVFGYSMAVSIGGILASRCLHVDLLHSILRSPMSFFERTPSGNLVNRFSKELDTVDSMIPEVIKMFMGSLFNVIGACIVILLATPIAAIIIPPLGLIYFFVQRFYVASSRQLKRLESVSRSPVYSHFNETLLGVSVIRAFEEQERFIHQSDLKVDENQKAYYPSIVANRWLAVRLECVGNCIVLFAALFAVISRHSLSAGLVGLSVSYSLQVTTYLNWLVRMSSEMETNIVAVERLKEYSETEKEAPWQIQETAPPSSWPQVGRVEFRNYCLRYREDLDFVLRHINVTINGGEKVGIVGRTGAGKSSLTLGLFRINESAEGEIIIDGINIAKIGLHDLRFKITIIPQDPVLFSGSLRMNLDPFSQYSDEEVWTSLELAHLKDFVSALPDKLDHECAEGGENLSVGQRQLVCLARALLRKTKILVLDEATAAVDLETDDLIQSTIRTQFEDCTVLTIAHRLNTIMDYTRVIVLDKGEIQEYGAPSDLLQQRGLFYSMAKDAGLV
Method in brief: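 H69AR cells (doxorubicin-selected small cell lung cancer, RPMI-1640/20% FBS), about 60,000 per well, preincubated 15 min with compound (100 nM–100 µM added solutions, in unsupplemented medium), then daunorubicin (30 µM solution added); steady state after 180 min, 37 °C, 5% CO2. Cells resuspended; flow cytometry, 488 nm excitation, FL3 (≥670 nm). Reference inhibitor 75 at 10 µM = 100%; Imax relative to it.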

[3] = Inhibition of daunorubicin sensitive human A2780 ADR cells expressing P-gp measured for 72 hrs by MTT assay; type: functional; method in brief: as §1
[4] = Antiproliferative activity against dog MDCK-II-BCRP cells assessed as reduction in cell viability measured for 72 hrs bt MTT assay; type: functional; details: Canis lupus familiaris
[5] = Reversal of drug resistance in dog MDCK-II-BCRP cells expressing BCRP; type: functional, cell-based, Canis lupus familiaris
Method in brief: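 Cells seeded per well (A2780/ADR 8,000; H69AR 20,000; MDCK II BCRP 3,000) with test compound at 1, 10 or 100 µM solutions added before cells. Daunorubicin (P-gp, MRP1) or SN-38 (BCRP) added to final 10 nM–10 µM. 72 h at 37 °C, then MTT viability read at 570 nm. GI50 from variable-slope nonlinear fits, compared with parental lines; three independent experiments in duplicate.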

P-gp (ABCB1) = P-gp (ABCB1) (Homo sapiens, UniProt P08183); assay: Inhibition of P-gp (unknown origin) at 10 uM incubated for 30 mins by calcein AM analysis relative to control; details: probe calcein AM
Sequence of P-gp (ABCB1) (P08183 whole entry): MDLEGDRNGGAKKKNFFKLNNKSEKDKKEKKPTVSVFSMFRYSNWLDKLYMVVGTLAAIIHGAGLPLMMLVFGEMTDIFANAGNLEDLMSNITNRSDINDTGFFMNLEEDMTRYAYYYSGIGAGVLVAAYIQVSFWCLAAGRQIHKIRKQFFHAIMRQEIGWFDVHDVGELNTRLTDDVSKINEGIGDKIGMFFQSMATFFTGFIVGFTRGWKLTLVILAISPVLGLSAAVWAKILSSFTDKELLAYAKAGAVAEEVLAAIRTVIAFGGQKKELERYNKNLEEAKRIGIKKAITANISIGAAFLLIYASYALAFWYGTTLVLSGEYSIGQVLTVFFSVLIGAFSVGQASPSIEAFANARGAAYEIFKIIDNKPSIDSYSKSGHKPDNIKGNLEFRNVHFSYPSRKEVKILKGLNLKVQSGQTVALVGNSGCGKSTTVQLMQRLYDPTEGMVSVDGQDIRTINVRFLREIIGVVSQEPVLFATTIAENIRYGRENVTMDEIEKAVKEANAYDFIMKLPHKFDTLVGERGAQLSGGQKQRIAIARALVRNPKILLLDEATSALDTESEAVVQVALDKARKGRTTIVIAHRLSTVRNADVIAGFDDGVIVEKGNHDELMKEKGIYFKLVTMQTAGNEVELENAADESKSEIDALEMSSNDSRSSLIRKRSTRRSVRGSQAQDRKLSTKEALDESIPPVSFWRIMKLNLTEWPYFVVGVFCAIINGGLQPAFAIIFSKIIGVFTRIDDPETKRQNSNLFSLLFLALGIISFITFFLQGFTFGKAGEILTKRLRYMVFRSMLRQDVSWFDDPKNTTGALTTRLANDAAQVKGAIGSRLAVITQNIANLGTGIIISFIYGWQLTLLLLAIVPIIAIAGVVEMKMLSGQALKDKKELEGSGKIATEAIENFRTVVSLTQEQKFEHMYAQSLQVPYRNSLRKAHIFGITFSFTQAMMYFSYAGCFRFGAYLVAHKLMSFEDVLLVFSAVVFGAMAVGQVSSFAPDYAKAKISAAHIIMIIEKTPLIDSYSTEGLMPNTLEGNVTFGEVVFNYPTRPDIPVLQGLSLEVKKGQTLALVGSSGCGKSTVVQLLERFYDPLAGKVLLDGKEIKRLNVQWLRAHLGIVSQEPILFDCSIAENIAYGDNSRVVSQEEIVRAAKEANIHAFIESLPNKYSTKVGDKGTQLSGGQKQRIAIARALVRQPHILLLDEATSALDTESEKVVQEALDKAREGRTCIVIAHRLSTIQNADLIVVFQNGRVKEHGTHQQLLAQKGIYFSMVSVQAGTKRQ
Method in brief: (§2)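 A2780/ADR cells (doxorubicin-selected, P-gp overexpressing), about 30,000 per well in Krebs-HEPES buffer pH 7.4, incubated 30 min at 37 °C with compound (100 nM–100 µM added solutions). Calcein AM (3.125 µM solution added) then fluorescence read every 60 s at 37 °C, ex 485/em 520 nm; slope over minutes 5–30 plotted vs log concentration. Cyclosporine A 10 µM = 100% inhibition, buffer = 0%.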

[6] = molecular target: ATP-dependent translocase ABCB1 (Homo sapiens, UniProt P08183); assay: Inhibition of P-gp (unknown origin) incubated for 30 mins by calcein AM analysis; method in brief: as §2
Sequence of ATP-dependent translocase ABCB1 (P08183 whole entry): as above

BCRP (ABCG2) = molecular target: T1, BCRP (ABCG2) (Homo sapiens, UniProt Q9UNQ0); assay: Inhibition of BCRP (unknown origin) expressed in dog MDCK-II cells at 10 uM using pheophorbide A as substrate preincubated for 20 mins followed by substrate addition and measured after 120 mins by flow cytometry analysis relative to control; type: cell-based; details: probe pheophorbide A
T1 sequence (Q9UNQ0 whole entry): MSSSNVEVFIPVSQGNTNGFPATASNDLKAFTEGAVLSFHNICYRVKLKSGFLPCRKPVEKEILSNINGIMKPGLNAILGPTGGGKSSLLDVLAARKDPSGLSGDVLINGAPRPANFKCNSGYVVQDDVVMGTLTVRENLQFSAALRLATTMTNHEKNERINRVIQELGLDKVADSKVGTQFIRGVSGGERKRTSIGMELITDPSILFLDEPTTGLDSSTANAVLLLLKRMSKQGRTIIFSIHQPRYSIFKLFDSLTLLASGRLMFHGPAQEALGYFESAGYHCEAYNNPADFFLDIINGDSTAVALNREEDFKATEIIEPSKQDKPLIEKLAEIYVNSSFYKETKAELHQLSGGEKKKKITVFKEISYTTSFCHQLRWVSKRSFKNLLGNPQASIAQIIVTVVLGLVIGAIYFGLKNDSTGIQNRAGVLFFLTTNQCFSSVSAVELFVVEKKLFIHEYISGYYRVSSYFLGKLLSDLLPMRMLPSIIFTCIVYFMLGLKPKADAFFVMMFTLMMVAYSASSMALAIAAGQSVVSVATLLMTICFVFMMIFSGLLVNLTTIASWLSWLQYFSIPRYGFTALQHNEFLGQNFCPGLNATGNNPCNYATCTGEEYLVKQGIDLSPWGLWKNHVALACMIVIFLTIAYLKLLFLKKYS
Method in brief: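 MDCK II cells transfected with human wild-type BCRP cDNA C-terminally fused to GFP, grown in DMEM/10% FBS. About 45,000 cells per well preincubated 20 min at 37 °C, 5% CO2 with compound (100 nM–100 µM added solutions), then pheophorbide A (5 µM solution added) for 120 min to steady state. Resuspended; flow cytometry, 488 nm excitation, FL3 (≥670 nm); GFP in FL1. Reference inhibitor 24 at 10 µM = 100%.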

H69AR [7] = assay: Potentiation factor, ratio of GI50 for daunorubicin resistant human NCI-H69AR cells expressing MRP1 cells to GI50 for reversal of daunorubicin resistance in human NCI-H69AR cells assessed as daunorubicin GI50 at 0.1 uM (reference value: 1 uM); type: functional; method in brief: as §1
[8] = Potentiation factor, ratio of GI50 for SN-38 resistant dog MDCK-II-BCRP cells expressing BCRP cells to GI50 for reversal of SN-38 resistance in dog MDCK-II-BCRP cells assessed as SN-38 GI50 at 0.1 uM (reference value: 1 uM); type: functional, Canis lupus familiaris; method in brief: as §1
[9] = Reversal of Daunorubicin resistance in human A2780 ADR cells assessed as Daunorubicin GI50 at 10 uM measured for 72 hrs by MTT assay; type: functional; method in brief: as §1
[10] = Antiproliferative activity against human A2780 ADR cells assessed as reduction in cell viability measured for 72 hrs bt MTT assay; type: functional
A2780 = assay: Antiproliferative activity against human A2780 cells assessed as reduction in cell viability measured for 72 hrs bt MTT assay; type: functional
[11] = Potentiation factor, ratio of GI50 for daunorubicin resistant human A2780 ADR cells expressing P-gp cells to GI50 for reversal of daunorubicin resistance in human A2780 ADR cells assessed as daunorubicin GI50 at 10 uM (reference value: 1 uM); type: functional; method in brief: as §1

## N#Cc1cn(CCCc2ccccc2)c2c(N3CCN(CCc4c[nH]c5ccccc45)CC3)ncnc12
H69AR [1]
  GI50: 1170 nM
[2]
  Activity: 24%
MRP1
  inhibition at 3 h, 10 µM: > 25%
[3]
  GI50: 10 nM
[4]
  GI50: 23.2 µM
[5]
  EC50: 478 nM
P-gp (ABCB1)
  inhibition at 0.5 h, 10 µM: > 25%
[6]
  IC50: 1460 nM
BCRP (ABCG2)
  inhibition at 2 h, 10 µM: > 25%
H69AR [7]
  PF: 1.8
[8]
  PF: 1.9
[9]
  GI50: 44 nM
[10]
  GI50: 13.7 µM
A2780
  GI50: 6.36 µM
[11]
  RatioGI50: 13
